Here are results for 18 compounds from ChEMBL document CHEMBL1149284, “Discovery of pyrano[3,4-b]indoles as potent and selective HCV NS5B polymerase inhibitors” (J Med Chem, 2004).

Broadly, the IC50 is the concentration at which inhibition is half-maximal. High values mean weaker potency in that assay, low ones greater potency in that assay. Broadly, the EC50 is the concentration at which the effect is half-maximal. A higher EC50 goes with weaker potency.

Molecules are shown by their SMILES. The source made the active and inactive calls. The rule behind the calls is not given here. Where only a bound is given, the exact number is not on record here.

Data set [1] is described as follows: Cytotoxicity against Huh7 cells by MTS assay. It counts as cell-based. As to conditions: human, huh-7. A digest of the protocol: (§1)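 MTS metabolic assay run on rapidly dividing and on stationary cells.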
A short description of data set [2]: Inhibition of HCV NS5B polymerase. Also on record: species or system Hepacivirus hominis. The method in brief:
(§2)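 In vitro nucleotide incorporation assay using functionally active recombinant NS5B with a hairpin-like primed RNA substrate. Controls: enzyme without compound (positive) and enzyme with basilen blue (negative). Result reported as IC50.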

Data set [3] concerns Hepatitis C virus. Description: Reduction of viral RNA in Huh7 cells containing HCV sub-genomic replicon after 3 days. The data set is classed as functional, organism-based, Hepacivirus hominis. As to conditions: Huh-7, 72 h.
For data set [4], the system named is Hepatitis C virus. Description: Reduction of viral protein in Huh7 cells containing HCV sub-genomic replicon after 3 days. As to conditions: Hepacivirus hominis; Huh-7. The data set is classed as functional, organism-based.
A short description of data set [5]: Inhibition of HCV 3a NS5B polymerase. More on the design: species or system Hepatitis C virus subtype 3a. The method in brief: (§3)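 In vitro nucleotide incorporation assay using functionally active recombinant NS5B enzyme and a hairpin-like primed RNA substrate. Enzyme without compound served as the positive control, and enzyme with basilen blue dye as the negative control. IC50 values were determined.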

The species entered for the next data set is Homo sapiens. Kind of data set: Inhibition of human mitochondrial DNA polymerase gamma up to 80 uM.
In data set [6] the test system is Hepatitis C virus. Description: Inhibition of HCV 1b NS5B polymerase. More on the design: species or system Hepatitis C virus subtype 1b. The method in brief: as §2
Data set [7] can be described thus: Inhibition of HCV 1a NS5B polymerase. More on the design: species or system Hepatitis C virus subtype 1a. A digest of the protocol:
as §3

Data set [8] is described as follows: Inhibition of HIV reverse transcriptase. Also on record: species or system Human immunodeficiency virus.
Data set [9] can be described thus: Inhibition of calf thymus polymerase alpha. Also on record: species or system Bos taurus.
A short description of data set [10]: Inhibition of helicase. Also on record: species or system Homo sapiens.
In the next data set the test system is Vero. Description: Cytotoxicity against Vero cells by MTS assay. The data set is classed as cell-based. As to conditions: chlorocebus sabaeus. A digest of the protocol:
as §1

The next data set addresses DNA polymerase beta (Homo sapiens, UniProt P06746). Kind of data set: Inhibition of human DNA polymerase beta.

As for `CCC[C@@]1(CC(=O)O)OCCc2c1[nH]c1c(C)cc(F)c(C#N)c21`, the Activity in [1] is above 50 µM. In addition, half-maximal inhibition in [2] (IC50) was put at 630 nM.

With `CCCC1(CC(=O)O)OCCc2c1[nH]c1c(C)ccc(C#N)c21` (centres undefined), 570 nM corresponded to half-maximal inhibition in [2] (IC50).

In data set [2], `CCCC1(CC(=O)O)OCCc2c1[nH]c1c(C)cc(F)c(C#N)c21` (centres undefined) returned an IC50 of 120 nM.

On to `CCc1ccc(Cl)c2[nH]c3c(c12)CCOC3(CC)CC(=O)O` (centres undefined), for which the IC50 in data set [2] is above 30000 nM.

Turning to `CCC[C@@]1(CC(=O)O)OCCc2c1[nH]c1c(Cl)ccc(Cl)c21`, the Activity in data set [1] was determined as 49 µM. In addition, the IC50 in [2] was 1100 nM.

Consider `CCCC1(CC(=O)O)OCCc2c1[nH]c1cccc(Cl)c21` (centres undefined), for which, in data set [2], 6000 nM corresponded to half-maximal inhibition (IC50).

`CCC[C@]1(CC(=O)O)OCCc2c1[nH]c1c(C)cc(F)c(C#N)c21` registered an Activity in [1] above 50 µM. In addition, 80 nM corresponded to half-maximal inhibition in data set [2] (IC50).

The compound `CCC[C@]1(CC(=O)O)OCCc2c1[nH]c1c(C)ccc(C#N)c21` registered an EC50 with Hepatitis C virus [3] of 4.8 µM. In addition, the Activity entry in the data set on Hepatitis C virus [4] was “Dose-dependent effect”. For the same compound, the IC50 was found to be 300 nM in data set [5], 300 nM in the data set with Hepatitis C virus [6], 300 nM in data set [7] and 330 nM in data set [2]. Moreover, the outcome in the data set filed under Homo sapiens was inactive.

`CCC[C@]1(CC(=O)O)OCCc2c1[nH]c1c(Cl)ccc(Cl)c21`: the Activity in data set [1] stood at 33 µM. This compound returned an IC50 in [2] of 60 nM.

Compound `CCCC1(CC(=O)O)OCCc2c1[nH]c1c(C)ccc(C#N)c21` (single isomer, unassigned) came in with an Activity in data set [1] above 50 µM. Moreover, the IC50 in data set [2] was 2400 nM.

Regarding `CCCC1(CC(=O)OCC)OCCc2c1[nH]c1c(C)ccc(C#N)c21` (centres undefined), the IC50 in [2] is above 30000 nM.

Take `CCC[C@@]1(CC(=O)O)OCCc2c1[nH]c1c(Cl)ccc(CC)c21`: the Activity in data set [1] is above 50 µM. Also, the IC50 in data set [2] is above 15000 nM.

In data set [2], `CCCC1(CC(=O)O)OCCc2c1[nH]c1c(Cl)ccc(Cl)c21` (centres undefined) yielded an IC50 of 270 nM.

Take `CCCC1(CC(=O)O)OCCc2c1[nH]c1c(F)ccc(C#N)c21` (centres undefined): the midpoint of inhibition in data set [2], the IC50, lay at 1000 nM.

Consider `CCC[C@]1(CC(=O)O)OCCc2c1[nH]c1c(F)ccc(C#N)c21`, for which, in [1], the Activity is above 50 µM. Moreover, in data set [2], the IC50 came to 440 nM.

Consider `CCCC1(CC(=O)O)OCCc2c1[nH]c1c(Cl)ccc(CC)c21` (centres undefined), for which the IC50 in [8] was above 100 µM; in data set [9] it was above 100 µM; in data set [10], above 75 µM; at DNA polymerase beta, above 100 µM; in [2], 3000 nM. In addition, the Activity result (in data set [1]; in the data set on Vero) was “Not Active” each time.

`CCC[C@@]1(CC(=O)O)OCCc2c1[nH]c1c(F)ccc(C#N)c21` came in with an Activity in [1] above 50 µM. The same compound showed an IC50 in data set [2] of 5200 nM.

Regarding `CCC[C@]1(CC(=O)O)OCCc2c1[nH]c1c(Cl)ccc(CC)c21`, the Activity in data set [1] was above 50 µM. Besides, the IC50 in [2] stood at 2000 nM.
